Data as given in ChEMBL document CHEMBL1121802, “Imine analogues of tricyclic antidepressants” (1981).

How the values were obtained:
Type in all cases: functional
[1] = test system: Mus musculus; test: The effect on 24-hour mortality in mice following oral administration
[2] = test system: Mus musculus; test: The effect on ataxia in mice following oral administration
Outline: (§1)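 Observed at 0.5, 2, 5 and 24 h for ataxia (abnormal gait/imprecise movement), pupil diameter (dissecting microscope, 20×, micrometer), excitement (spontaneous running/jumping) and electroshock protection (corneal electrodes at 2 and 5 h). ED50 by Thompson method.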

[3] = test system: Mus musculus; test: Compound was tested for antidepressant activity by determining the reversal of tetrabenazine-induced ptosis upon oral administration; 7-22
Outline: (§2)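 Mice given test drug orally; 30 min later challenged with tetrabenazine (methanesulfonate) 32 mg/kg ip in 0.05 M KCl pH 2.0. Scored 1 h after test drug for exploratory activity and ptosis; ptosis antagonism = lid closure <50% in both eyes exactly 2 s after placing mouse facing observer. ED50 calculated by Thompson method.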

[4] = test system: Mus musculus; test: Compound was tested for antidepressant activity by determining the decreased exploratory activity in mice upon oral administration; 12-32; outline: as §2
[5] = test system: Mus musculus; test: The effect on electroshock protection in mice following oral administration; outline: as §1
[6] = test system: Mus musculus; test: The effect on excitement was measured in mice following oral administration; outline: as §1
[7] = test system: Mus musculus; test: Effect on pupil dilation was measured in mice upon oral administration; outline: as §1
[8] = test system: Mus musculus; test: Compound was tested for antidepressant activity by determining the reversal of tetrabenazine-induced ptosis upon oral administration; 0.9-3.3; outline: as §2
[9] = test system: Mus musculus; test: Antidepressant activity by determining the decreased exploratory activity in mice upon oral administration; outline: as §2
[10] = test system: Mus musculus; test: Compound was tested for antidepressant activity by determining the reversal of tetrabenazine-induced ptosis upon oral administration; 2.7-5.1; outline: as §2
[11] = test system: Mus musculus; test: Compound was tested for antidepressant activity by determining the decreased exploratory activity in mice upon oral administration; 7.9-16; outline: as §2
[12] = test system: Mus musculus; test: Compound was tested for antidepressant activity by determining the reversal of tetrabenazine-induced ptosis upon oral administration; 0.7-1.9; outline: as §2
[13] = test system: Mus musculus; test: Compound was tested for antidepressant activity by determining the decreased exploratory activity in mice upon oral administration; 6.0-12.0; outline: as §2
[14] = test system: Mus musculus; test: Antidepressant activity by determining the reversal of tetrabenazine-induced ptosis upon oral administration; outline: as §2
[15] = test system: Mus musculus; test: Compound was tested for antidepressant activity by determining the decreased exploratory activity in mice upon oral administration; 34-158; outline: as §2
[16] = test system: Mus musculus; test: Compound was tested for antidepressant activity by determining the reversal of tetrabenazine-induced ptosis upon oral administration; 6-21; outline: as §2
[17] = test system: Mus musculus; test: Compound was tested for antidepressant activity by determining the decreased exploratory activity in mice upon oral administration; 16-31; outline: as §2
[18] = test system: Mus musculus; test: The effect on 24-hour mortality was measured in mice upon ip administration
[19] = test system: Mus musculus; test: The effect on ataxia was measured in mice upon ip administration
[20] = test system: Mus musculus; test: The effect on electroshock protection was measured in mice upon ip administration
[21] = test system: Mus musculus; test: The effect on excitement was measured in mice upon ip administration
[22] = test system: Mus musculus; test: Compound was tested for antidepressant activity by determining the reversal of tetrabenazine-induced ptosis upon oral administration; 2.2-6.2; outline: as §2
[23] = test system: Mus musculus; test: Compound was tested for antidepressant activity by determining the decreased exploratory activity in mice upon oral administration; 9.2-17; outline: as §2
[24] = test system: Mus musculus; test: Compound was tested for antidepressant activity by determining the reversal of tetrabenazine-induced ptosis upon oral administration; 27-60; outline: as §2
[25] = test system: Mus musculus; test: Compound was tested for antidepressant activity by determining the reversal of tetrabenazine-induced ptosis upon oral administration; 2.0-3.1; outline: as §2
[26] = test system: Mus musculus; test: Compound was tested for antidepressant activity by determining the decreased exploratory activity in mice upon oral administration; 4.2-9.7; outline: as §2
[27] = test system: Mus musculus; test: Compound was tested for antidepressant activity by determining the reversal of tetrabenazine-induced ptosis upon oral administration; 0.8-2.6; outline: as §2
[28] = test system: Mus musculus; test: Compound was tested for antidepressant activity by determining the decreased exploratory activity in mice upon oral administration; 4.1-12; outline: as §2
[29] = test system: Mus musculus; test: Compound was tested for antidepressant activity by determining the reversal of tetrabenazine-induced ptosis upon oral administration; 84-110; outline: as §2
[30] = test system: Mus musculus; test: Compound was tested for antidepressant activity by determining the decreased exploratory activity in mice upon oral administration; outline: as §2
[31] = test system: Mus musculus; test: Compound was tested for antidepressant activity by determining the reversal of tetrabenazine-induced ptosis upon oral administration; 22-53; outline: as §2
[32] = test system: Mus musculus; test: Compound was tested for antidepressant activity by determining the reversal of tetrabenazine-induced ptosis upon oral administration; 0.3-1.2; outline: as §2
[33] = test system: Mus musculus; test: Compound was tested for antidepressant activity by determining the decreased exploratory activity in mice upon oral administration; 1.2-5.5; outline: as §2
[34] = test system: Mus musculus; test: Compound was tested for antidepressant activity by determining the reversal of tetrabenazine-induced ptosis upon oral administration; 3.0-12.0; outline: as §2
[35] = test system: Mus musculus; test: Compound was tested for antidepressant activity by determining the reversal of tetrabenazine-induced ptosis upon oral administration; 1.3-2.7; outline: as §2
[36] = test system: Mus musculus; test: Compound was tested for antidepressant activity by determining the decreased exploratory activity in mice upon oral administration; 4.7-17; outline: as §2
[37] = test system: Mus musculus; test: Compound was tested for antidepressant activity by determining the reversal of tetrabenazine-induced ptosis upon oral administration; 0.5-0.9; outline: as §2
[38] = test system: Mus musculus; test: Compound was tested its antidepressant activity by determining the decreased exploratory activity in mice upon oral administration; 1.1-2.1; outline: as §2
[39] = test system: Mus musculus; test: Compound was tested for its antidepressant activity by determining the decreased exploratory activity in mice upon oral administration; 8.1-15.4; outline: as §2
[40] = test system: Mus musculus; test: Compound was tested for antidepressant activity by determining the reversal of tetrabenazine-induced ptosis upon oral administration; 1.1-1.8
[41] = test system: Mus musculus; test: Compound was tested for antidepressant activity by determining the decreased exploratory activity in mice upon oral administration; 2.7-4.6

SMILES | ED50 [1] [mg/kg] | ED50 [2] [mg/kg] | ED50 [5] [mg/kg] | ED50 [6] [mg/kg] | ED50 [7] [mg/kg] | other results
CN(C)CC/N=C1\c2ccccc2CNc2ccccc21 | 300 | 36 | > 324 | > 324 | 36 | ED50 [3]: 12 mg/kg; ED50 [4]: 20 mg/kg
CN(C)CCCN=C1c2ccccc2C2CC2c2ccccc21 (stereo not drawn) | 200 | 12 | > 324 | > 324 | 12 | ED50 [8]: 1.7 mg/kg; ED50 [9]: > 81 mg/kg
CN(C)CC/N=C1\c2ccccc2C2CC2c2ccc(Cl)cc21 (stereo not drawn) | 200 | 20 | 200 | 60 | 12 | ED50 [10]: 3.7 mg/kg; ED50 [11]: 11.2 mg/kg
CCNCCN=C1c2ccccc2C2CC2c2ccccc21 (stereo not drawn) | 200 | 36 | > 324 | > 324 | 36 | ED50 [12]: 1.1 mg/kg; ED50 [13]: 8.4 mg/kg
CN(C)CCN=c1c2ccccc2oc2ccccc12 | 300 | 60 | > 324 | 60 | > 324 | ED50 [14]: > 125 mg/kg; ED50 [15]: 73 mg/kg
CN(C)CC/N=C1\c2ccccc2CN(C)c2ccccc21 | 60 | 60 | 200 | > 324 | 60 | ED50 [16]: 11 mg/kg; ED50 [17]: 22 mg/kg
c1ccc2c(c1)CCc1ccccc1C2=NCCN1CCOCC1 |  |  |  |  | 100 | ED50 [18]: 300 mg/kg; ED50 [19]: 200 mg/kg; ED50 [20]: 300 mg/kg; ED50 [14]: > 125 mg/kg; ED50 [9]: > 125 mg/kg; ED50 [21]: > 324 mg/kg
CN(C)CCN=C1c2ccccc2C2C(c3ccccc31)C2(F)F (stereo not drawn) | > 324 | 60 | 200 | > 324 | 200 | ED50 [22]: 3.7 mg/kg; ED50 [23]: 12.5 mg/kg
CN(C)CC/N=C1\c2ccccc2CS(=O)(=O)c2ccccc21 | > 324 | 200 | > 324 | 200 | 36 | ED50 [9]: > 125 mg/kg; ED50 [24]: 40 mg/kg
CN(C)CCN=c1c2ccccc2ccc2ccccc12 | 36 | 4 | > 324 | 7 | 4 | ED50 [25]: 2.5 mg/kg; ED50 [26]: 6.4 mg/kg
CCN(CC)CCN=C1c2ccccc2C2CC2c2ccccc21 (stereo not drawn) | 200 | 36 | 100 | > 324 | 36 | ED50 [27]: 1.4 mg/kg; ED50 [28]: 6.9 mg/kg
CN(C)CCCN=c1c2ccccc2sc2ccccc12 | 200 | 60 | > 324 | 60 | 60 | ED50 [29]: 96 mg/kg; ED50 [30]: 125 mg/kg
c1ccc2c(c1)C(=NCCN1CCCCC1)c1ccccc1C1CC21 (stereo not drawn) | 200 | 12 | > 324 | > 324 | > 324 | ED50 [31]: 34 mg/kg; ED50 [9]: > 125 mg/kg
CNCCN=C1c2ccccc2C2CC2c2ccccc21 (stereo not drawn) | 300 | 36 | 300 | > 324 | 60 | ED50 [32]: 0.6 mg/kg; ED50 [33]: 2.6 mg/kg
CN(C)CC/N=C1\c2ccccc2COc2ccccc21 | 200 | 36 | 60 | > 324 | 20 | ED50 [34]: 6 mg/kg; ED50 [30]: 33 mg/kg
CN(C)CCN=C1c2ccccc2CCc2ccccc21 | 100 | 20 | 36 | > 324 | 20 | ED50 [35]: 1.9 mg/kg; ED50 [36]: 9 mg/kg
NCCN=C1c2ccccc2C2CC2c2ccccc21 (stereo not drawn) | 200 | 60 | 100 | > 324 | 100 | ED50 [37]: 0.7 mg/kg; ED50 [38]: 1.5 mg/kg
CN(C)CC/N=C1\c2ccccc2CCc2ccc(Cl)cc21 (mixture of isomers) | 100 | 20 | 60 | > 324 | 36 | ED50 [14]: 4.9 mg/kg; ED50 [39]: 11.2 mg/kg
CN(C)CCC=C1c2ccccc2CCc2ccccc21 [AMITRIPTYLINE] | 190 | 14 | 43 | > 324 | 23 | ED50 [40]: 1.4 mg/kg; ED50 [41]: 3.5 mg/kg
